Results on 1 molecule are retold here after ChEMBL document CHEMBL3621120, “Discovery of ((4-(5-(Cyclopropylcarbamoyl)-2-methylphenylamino)-5-methylpyrrolo[1,2-f][1,2,4]triazine-6-carbonyl)(propyl)carbamoyloxy)methyl-2-(4-(phosphonooxy)phenyl)acetate (BMS-751324), a Clinical Prodrug of p38α MAP Kinase Inhibitor” (J Med Chem, 2015).

Data set [1] concerns Caco-2. Description: Drug level in apical side of human Caco2 cells incubated at 37 degC for 2 hrs. As to conditions: caco-2, 2 h; call rule not given here. It counts as ADME, cell-based. The gist of the method: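 Compounds loaded on apical side of Caco-2 monolayers and incubated at 37 °C for 2 h; prodrug, intermediate and parent measured on apical and basal sides.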
Data set [2] can be described thus: Stability in pH 1.1 solution assessed as half-life at 37 degC. In kind it is physicochemical.
Data set [3] has as its target T1, Alkaline phosphatase, placental type (Homo sapiens, UniProt P05187). The data set can be described thus: Stability assessed as human placental ALP-mediated drug degradation by measuring compound remaining level in pH 7.5 tris buffer at 10 uM incubated for 0.5 hrs by LC/MS/MS method. It counts as ADME. As to conditions: read-out: Stability. The gist of the method:
(§1)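 Human placental alkaline phosphatase (1 unit/mL) incubated with compound at 10 µM in 89 mM tris buffer, pH 7.5, 37 °C; reactions in triplicate started by compound addition, sampled at 0, 15, 30, 60 min. For inhibition, HALT phosphatase inhibitor cocktail (100x dilution) added before compound. Samples quenched into EDTA, acetonitrile added, centrifuged, remaining compound measured by LC/MS/MS.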

In data set [4] the test system is Rattus norvegicus. Description: Bioavailability in Sprague-Dawley rat assessed as plasma BMS-582949 level at 100 mg/kg, po dose equivalent to BMS-582949 after 24 hrs by LC/MS/MS method. It counts as ADME, organism-based. The conditions noted are these: in vivo.
The target in data set [5] is T2, Liver carboxylesterase (Sus scrofa, UniProt Q29550).
T2 sequence (Q29550 whole entry): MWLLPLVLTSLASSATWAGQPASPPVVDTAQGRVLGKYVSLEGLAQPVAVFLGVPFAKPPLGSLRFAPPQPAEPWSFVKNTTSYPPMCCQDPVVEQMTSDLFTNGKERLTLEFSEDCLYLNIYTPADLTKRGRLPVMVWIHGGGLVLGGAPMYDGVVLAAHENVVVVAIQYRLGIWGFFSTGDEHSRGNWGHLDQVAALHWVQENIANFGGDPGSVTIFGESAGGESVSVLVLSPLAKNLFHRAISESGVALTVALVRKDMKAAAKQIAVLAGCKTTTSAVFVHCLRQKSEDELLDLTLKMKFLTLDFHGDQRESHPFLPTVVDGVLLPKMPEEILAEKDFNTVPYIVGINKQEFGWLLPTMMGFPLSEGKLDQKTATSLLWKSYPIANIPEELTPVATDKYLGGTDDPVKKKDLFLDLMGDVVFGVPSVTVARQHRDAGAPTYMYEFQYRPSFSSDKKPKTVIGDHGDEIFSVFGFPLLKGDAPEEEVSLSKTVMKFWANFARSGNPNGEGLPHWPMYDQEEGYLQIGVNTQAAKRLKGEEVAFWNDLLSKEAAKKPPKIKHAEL
The data set can be described thus: Stability assessed as porcine liver esterase-mediated drug degradation by measuring compound remaining level in pH 7.4 potassium phosphate buffer at 10 uM incubated for 0.25 hrs by LC/MS/MS. The conditions noted are these: pig, read-out: Stability. It counts as ADME, tissue-based. The gist of the method:
(§2)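 Porcine liver esterase with substrate at 10 µM in 89 mM potassium phosphate pH 7.4, 37 °C. Reaction started by adding compound. Aliquots taken at 0, 15, 30 and 60 min and quenched with acetonitrile. After centrifugation at 4 °C, percent remaining quantified by LC/MS/MS.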

In data set [6] the test system is Cynomolgus monkey. The data set can be described thus: Bioavailability in cynomolgus monkey assessed as plasma BMS-582949 level at 30 mg/kg, po dose equivalent to BMS-582949 after 24 hrs by LC/MS/MS method. In kind it is ADME, organism-based, Macaca fascicularis. The conditions noted are these: in vivo. The gist of the method:
(§3)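 Three overnight-fasted male cynomolgus monkeys (4.2-5.2 kg) given prodrug by oral gavage at 10 or 30 mg/kg, 5 mL/kg methocel suspension, one-week washout between doses. Femoral artery blood pre-dose and 0.25-24 h post-dose; plasma (centrifuged 4 °C) stored -20 °C and analysed by LC/MS/MS for parent.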

In data set [7] the test system is Rattus norvegicus. Description: AUC in Sprague-Dawley rat assessed as plasma BMS-582949 level at 10 mg/kg, po dose equivalent to BMS-582949 after 24 hrs by LC/MS/MS method. In kind it is ADME, organism-based. Details: time < 24 hr, dose 10 mg/kg, route oral. As to conditions: in vivo.
In data set [8] the test system is Cynomolgus monkey. The data set can be described thus: AUC in cynomolgus monkey assessed as plasma BMS-582949 level at 30 mg/kg, po dose equivalent to BMS-582949 after 24 hrs by LC/MS/MS method. In kind it is ADME, organism-based, Macaca fascicularis. Details: time < 24 hr, dose 30 mg/kg, route oral. The conditions noted are these: in vivo. The gist of the method: as §3

The subject of data set [9] is Rattus norvegicus. Description: Cmax in Sprague-Dawley rat assessed as plasma BMS-582949 level at 1 mg/kg, po dose equivalent to BMS-582949 after 24 hrs by LC/MS/MS method. It counts as ADME, organism-based. Details: dose 1 mg/kg, route oral. As to conditions: in vivo.
Data set [10] has as its system Rattus norvegicus. Description: Bioavailability in Sprague-Dawley rat assessed as plasma BMS-582949 level at 1 mg/kg, po dose equivalent to BMS-582949 after 24 hrs by LC/MS/MS method. In kind it is ADME, organism-based. The conditions noted are these: in vivo.
Data set [11] has as its system Rattus norvegicus. Description: Inhibition of LPS-induced TNFalpha level in Lewis rat at 0.03 to 10 mg/kg, po dose equivalent to BMS-582949 dosed 1 hr before LPS challenge and measured 90 mins post LPS challenge by ELISA method. It counts as functional. The gist of the method:
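Male Lewis rats (200-250 g) dosed orally 1 h before IP injection of 10ug E. coli O111:B4 LPS in 1.0 mL sterile saline; prodrug as suspension in 0.75% Methocel, 0.1% Tween 80, parent in PEG 300, controls given vehicle. Blood taken 90 min after LPS; serum TNF measured by ELISA; ED50 expressed as parent equivalent.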
A general note: ELISA stands for enzyme-linked immunosorbent assay.

The subject of data set [12] is Cynomolgus monkey. The data set can be described thus: Cmax in cynomolgus monkey assessed as plasma BMS-582949 level at 10 mg/kg, po dose equivalent to BMS-582949 after 24 hrs by LC/MS/MS method. The conditions noted are these: in vivo. Details: dose 10 mg/kg, route oral. In kind it is ADME, organism-based, Macaca fascicularis. The essentials: as §3
Data set [13] deals with Rattus norvegicus. The data set can be described thus: Cmax in Sprague-Dawley rat assessed as plasma BMS-582949 level at 10 mg/kg, po dose equivalent to BMS-582949 after 24 hrs by LC/MS/MS method. It counts as ADME, organism-based. Details: dose 10 mg/kg, route oral. As to conditions: in vivo.
Data set [14] deals with Cynomolgus monkey. The data set can be described thus: AUC in cynomolgus monkey assessed as plasma BMS-582949 level at 10 mg/kg, po dose equivalent to BMS-582949 after 24 hrs by LC/MS/MS method. On the set-up: time < 24 hr, dose 10 mg/kg, route oral. In kind it is ADME, organism-based, Macaca fascicularis. The conditions noted are these: in vivo. The essentials:
as §3

A short description of data set [15]: Solubility of the compound in pH 6.7 solution at room temperature. In kind it is physicochemical.
Data set [16] concerns the target T2, Liver carboxylesterase. The data set can be described thus: Stability assessed as porcine liver esterase-mediated drug degradation by measuring compound remaining level in pH 7.4 potassium phosphate buffer at 10 uM incubated for 1 hr by LC/MS/MS. It counts as ADME, tissue-based. As to conditions: pig, read-out: Stability. The gist of the method: as §2
The test system of data set [17] is Cynomolgus monkey. The data set can be described thus: Bioavailability in cynomolgus monkey assessed as plasma BMS-582949 level at 10 mg/kg, po dose equivalent to BMS-582949 after 24 hrs by LC/MS/MS method. It counts as ADME, organism-based, Macaca fascicularis. As to conditions: in vivo. The essentials:
as §3

Data set [18] deals with T2, Liver carboxylesterase. Description: Stability assessed as porcine liver esterase-mediated drug degradation by measuring compound remaining level in pH 7.4 potassium phosphate buffer at 10 uM incubated for 0.5 hrs by LC/MS/MS. In kind it is ADME, tissue-based. The conditions noted are these: pig, read-out: Stability. The gist of the method: as §2
Data set [19] addresses T1, Alkaline phosphatase, placental type. Description: Stability assessed as human placental ALP-mediated drug degradation by measuring compound remaining level in pH 7.5 tris buffer at 10 uM incubated for 0.5 hrs in presence of HALT phosphatase inhibitor cocktail by LC/MS/MS method. In kind it is ADME. The conditions noted are these: pH 7.5, with HALT phosphatase inhibitor cocktail, read-out: Stability. The gist of the method: as §1

Data set [20] deals with Rattus norvegicus. Description: Cmax in Sprague-Dawley rat assessed as plasma BMS-582949 level at 100 mg/kg, po dose equivalent to BMS-582949 after 24 hrs by LC/MS/MS method. The conditions noted are these: in vivo. Details: dose 100 mg/kg, route oral. It counts as ADME, organism-based.

≈ marks a conversion by molar mass, not a printed value.

T1 sequence (P05187 whole entry): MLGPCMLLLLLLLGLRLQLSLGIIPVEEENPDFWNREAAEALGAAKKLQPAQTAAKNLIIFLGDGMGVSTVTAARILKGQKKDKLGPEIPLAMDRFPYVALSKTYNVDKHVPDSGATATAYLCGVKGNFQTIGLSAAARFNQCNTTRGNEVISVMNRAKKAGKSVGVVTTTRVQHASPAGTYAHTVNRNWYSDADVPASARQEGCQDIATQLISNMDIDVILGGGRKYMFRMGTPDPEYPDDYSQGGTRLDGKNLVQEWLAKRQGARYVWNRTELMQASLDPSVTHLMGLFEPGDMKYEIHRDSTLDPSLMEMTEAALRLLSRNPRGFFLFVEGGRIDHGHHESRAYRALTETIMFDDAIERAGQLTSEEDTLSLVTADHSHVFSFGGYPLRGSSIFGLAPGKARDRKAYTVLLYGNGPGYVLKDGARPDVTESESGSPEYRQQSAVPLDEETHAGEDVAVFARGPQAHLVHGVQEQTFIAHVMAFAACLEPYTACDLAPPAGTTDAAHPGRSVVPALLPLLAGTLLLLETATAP

In general, half-life refers to how long it takes for the measured level to halve. What is called AUC is concentration integrated over time. In general, Cmax refers to the maximum level reached in the sampled fluid or tissue. What is called solubility is the concentration that dissolves in the medium under given conditions. Regarding `CCCN(C(=O)OCOC(=O)Cc1ccc(OP(=O)(O)O)cc1)C(=O)c1cn2ncnc(Nc3cc(C(=O)NC4CC4)ccc3C)c2c1C`, the Drug uptake entry in data set [1] is “Active”. Moreover, the half-life in data set [2] is 21 h. The remaining at 0.5 h, 10 µM in data set [3] is 11.1%; in [18], 100%; in data set [19], 94%. The F in data set [4] was 115%; in data set [6] it was 69%; in data set [10], 41%; in data set [17], 51%. Moreover, the remaining at 0.25 h, 10 µM in data set [5] worked out at 100%. The AUC was determined as 78 µM·h in [7], 96 µM·h in [8] and 24 µM·h in [14]. For the same molecule, the Cmax in data set [9] came out at 0.4 µM; in [12], 12 µM; in data set [13], 18 µM; in data set [20] it was 122 µM. Besides, in data set [11], the ED50 is 0.89 mg. Further, the inhibition entry in data set [11] was “Dose-dependent effect”. In data set [15], this molecule displayed a solubility of 3030 µg/mL (≈ 4.36 mM). The remaining at 1 h, 10 µM in data set [16] amounted to 100%.
